# Source: ChEMBL document CHEMBL4038284, “Synthesis of novel quinoline-based 4,5-dihydro-1H-pyrazoles as potential anticancer, antifungal, antibacterial and antiprotozoal agents” (Eur J Med Chem, 2017)
# What was measured:
# Format in all cases: functional
# [1] = system: SK-MEL-5; experiment: Growth inhibition of human SK-MEL-5 cells incubated for 48 hrs by sulforhodamine B assay; settings: SK-MEL-5, 48 h
# Outline: (§1)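 NCI 60-line screen. Cells in RPMI-1640 with 5% FBS and 2 mM L-glutamine, preincubated 24 h, then time-zero plates TCA-fixed. Compounds from DMSO stocks given at five final concentrations (100, 10, 1.0, 0.1, 0.01 µM) for 48 h at 37 °C, 5% CO2. Cells fixed with 10% TCA, SRB-stained, read at 515 nm. GI50 is the concentration giving 50% lower net protein increase versus control.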
# [2] = system: T47D; experiment: Growth inhibition of human T47D cells incubated for 48 hrs by sulforhodamine B assay
# Outline: (§2)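 NCI-60 panel cells grown in RPMI-1640 with 5% FBS and 2 mM L-glutamine, preincubated 24 h at 37 °C/5% CO2. Time-zero plates were TCA-fixed at compound addition. DMSO stocks were diluted in medium and tested at five final concentrations (100, 10, 1.0, 0.1, 0.01 µM) for 48 h. Cells were TCA-fixed, stained with SRB and read at 515 nm. GI50 = 50% lower net protein increase versus control.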
# [3] = system: LOX IMVI; experiment: Growth inhibition of human LOXIMVI cells incubated for 48 hrs by sulforhodamine B assay
# Outline: (§3)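 Five-dose NCI SRB assay at 100, 10, 1.0, 0.1 and 0.01 μM for 48 h at 37 °C, 5% CO2. Medium was RPMI-1640 with 5% FBS and 2 mM glutamine. Time-zero plates were TCA-fixed at compound addition, A515 read after SRB staining. GI50 was solved from [(Ti−Tz)/(C−Tz)]×100 = 50. Values beyond the tested range are given as > or <.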
# [4] = system: COLO 205; experiment: Growth inhibition of human COLO205 cells incubated for 48 hrs by sulforhodamine B assay; settings: COLO 205, 48 h
# Outline: (§4)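 NCI five-dose SRB assay (100, 10, 1.0, 0.1, 0.01 µM) with 48 h exposure in RPMI-1640 with 5% FBS and 2 mM L-glutamine. Cells fixed with TCA and stained with SRB, read at 515 nm. GI50 is the concentration where [(Ti−Tz)/(C−Tz)]×100 = 50.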
# [5] = system: MCF7; experiment: Growth inhibition of human MCF7 cells incubated for 48 hrs by sulforhodamine B assay; settings: MCF7, 48 h; outline: as §1
# [6] = system: MOLT-4; experiment: Growth inhibition of human MOLT4 cells incubated for 48 hrs by sulforhodamine B assay; settings: MOLT-4, 48 h; outline: as §1
# [7] = system: SF-268; experiment: Growth inhibition of human SF268 cells incubated for 48 hrs by sulforhodamine B assay; settings: SF-268, 48 h; outline: as §3
# [8] = system: HOP-62; experiment: Growth inhibition of human HOP62 cells incubated for 48 hrs by sulforhodamine B assay; settings: HOP-62, 48 h; outline: as §4
# [9] = system: EKVX; experiment: Growth inhibition of human EKVX cells incubated for 48 hrs by sulforhodamine B assay; outline: as §4
# [10] = system: M14; experiment: Growth inhibition of human M14 cells incubated for 48 hrs by sulforhodamine B assay; settings: M14, 48 h; outline: as §3
# [11] = system: UACC-62; experiment: Growth inhibition of human UACC62 cells incubated for 48 hrs by sulforhodamine B assay; settings: UACC-62, 48 h; outline: as §1
# [12] = system: HCT-116; experiment: Growth inhibition of human HCT116 cells incubated for 48 hrs by sulforhodamine B assay; settings: HCT-116, 48 h; outline: as §4
# [13] = system: Malme-3M; experiment: Growth inhibition of human MALME-3M cells incubated for 48 hrs by sulforhodamine B assay; outline: as §3
# [14] = system: NCI-H460; experiment: Growth inhibition of human NCI-H460 cells incubated for 48 hrs by sulforhodamine B assay; settings: NCI-H460, 48 h; outline: as §3
# [15] = system: U-251; experiment: Growth inhibition of human U251 cells incubated for 48 hrs by sulforhodamine B assay; settings: U-251, 48 h; outline: as §2
# [16] = system: CCRF-CEM; experiment: Growth inhibition of human CCRF-CEM cells incubated for 48 hrs by sulforhodamine B assay; outline: as §1
# [17] = system: NCI-H522; experiment: Growth inhibition of human NCI-H522 cells incubated for 48 hrs by sulforhodamine B assay; settings: NCI-H522, 48 h; outline: as §1
# [18] = system: SK-OV-3; experiment: Growth inhibition of human SKOV3 cells incubated for 48 hrs by sulforhodamine B assay; settings: SK-OV-3, 48 h; outline: as §1
# [19] = system: UO-31; experiment: Growth inhibition of human UO31 cells incubated for 48 hrs by sulforhodamine B assay; settings: UO-31, 48 h; outline: as §2
# [20] = system: SN12C; experiment: Growth inhibition of human SN12C cells incubated for 48 hrs by sulforhodamine B assay; outline: as §2
# [21] = system: OVCAR-5; experiment: Growth inhibition of human OVCAR5 cells incubated for 48 hrs by sulforhodamine B assay; settings: OVCAR-5, 48 h; outline: as §1
# [22] = system: A549; experiment: Growth inhibition of human A549/ATCC cells incubated for 48 hrs by sulforhodamine B assay; settings: A549, 48 h; outline: as §1
# [23] = system: PC-3; experiment: Growth inhibition of human PC3 cells incubated for 48 hrs by sulforhodamine B assay; settings: PC-3, 48 h; outline: as §3
# [24] = system: RXF 393; experiment: Growth inhibition of human RXF393 cells incubated for 48 hrs by sulforhodamine B assay; settings: RXF 393, 48 h; outline: as §3
# [25] = system: SW-620; experiment: Growth inhibition of human SW620 cells incubated for 48 hrs by sulforhodamine B assay; settings: SW-620, 48 h; outline: as §2
# [26] = system: SF-539; experiment: Growth inhibition of human SF539 cells incubated for 48 hrs by sulforhodamine B assay; settings: SF-539, 48 h; outline: as §2
# [27] = system: TK-10; experiment: Growth inhibition of human TK10 cells incubated for 48 hrs by sulforhodamine B assay; settings: TK-10, 48 h; outline: as §1
# [28] = system: DU-145; experiment: Growth inhibition of human DU145 cells incubated for 48 hrs by sulforhodamine B assay; settings: DU-145, 48 h; outline: as §4
# [29] = system: K562; experiment: Growth inhibition of human K562 cells incubated for 48 hrs by sulforhodamine B assay; settings: K562, 48 h; outline: as §1
# [30] = system: HCT-15; experiment: Growth inhibition of human HCT15 cells incubated for 48 hrs by sulforhodamine B assay; settings: HCT-15, 48 h; outline: as §1
# [31] = system: 786-0; experiment: Growth inhibition of human 786-0 cells incubated for 48 hrs by sulforhodamine B assay; settings: 786-0, 48 h; outline: as §4
# [32] = system: SR; experiment: Growth inhibition of human SR cells incubated for 48 hrs by sulforhodamine B assay; outline: as §1
# [33] = read-out: LC50 (the source's name)
smiles,measurement,setting,value
O=CN1N=C(c2ccc(Cl)cc2)CC1c1cccc(Nc2ccnc3cc(Cl)ccc23)c1 (centres undefined),GI50,[1],540 nM
same,CC50,[1]; [33],5050 nM
same,GI50,[2],820 nM
same,CC50,[2]; [33],> 100000 nM
same,GI50,[3],1290 nM
same,CC50,[3]; [33],9050 nM
same,GI50,[4],1430 nM
same,CC50,[4]; [33],21400 nM
same,GI50,[5],870 nM
same,CC50,[5]; [33],> 100000 nM
same,GI50,[6],1130 nM
same,CC50,[6]; [33],> 100000 nM
same,GI50,[7],2730 nM
same,CC50,[7]; [33],> 100000 nM
same,GI50,[8],1210 nM
same,CC50,[8]; [33],70000 nM
same,GI50,[9],1590 nM
same,LC50,[9],> 100000 nM
same,GI50,[10],1550 nM
same,CC50,[10]; [33],> 100000 nM
same,GI50,[11],1140 nM
same,CC50,[11]; [33],87800 nM
same,GI50,[12],1200 nM
same,LC50 (concentration killing 50% of cells),[12],17200 nM
same,GI50,[13],1270 nM
same,CC50,[13]; [33],76600 nM
same,GI50,[14],1860 nM
same,CC50,[14]; [33],> 100000 nM
same,GI50,[15],2470 nM
same,CC50,[15]; [33],53900 nM
same,GI50,[16],1420 nM
same,CC50,[16]; [33],> 100000 nM
same,GI50,[17],1120 nM
same,CC50,[17]; [33],66700 nM
same,GI50,[18],2900 nM
same,CC50,[18]; [33],> 100000 nM
same,GI50,[19],1700 nM
same,CC50,[19]; [33],> 100000 nM
same,GI50,[20],3990 nM
same,CC50,[20]; [33],> 100000 nM
same,GI50,[21],9420 nM
same,CC50,[21]; [33],> 100000 nM
same,GI50,[22],2030 nM
same,LC50 (concentration giving 50% net cell kill),[22],> 100000 nM
same,GI50,[23],1690 nM
same,CC50,[23]; [33],> 100000 nM
same,GI50,[24],1400 nM
same,CC50,[24]; [33],> 100000 nM
same,GI50,[25],1610 nM
same,CC50,[25]; [33],> 100000 nM
same,GI50,[26],1690 nM
same,CC50,[26]; [33],35100 nM
same,GI50,[27],2340 nM
same,CC50,[27]; [33],> 100000 nM
same,GI50,[28],2800 nM
same,CC50,[28]; [33],> 100000 nM
same,GI50,[29],390 nM
same,CC50,[29]; [33],> 100000 nM
same,GI50,[30],1360 nM
same,CC50,[30]; [33],> 100000 nM
same,GI50,[31],2960 nM
same,LC50,[31],62700 nM
same,GI50,[32],400 nM
same,CC50,[32]; [33],> 100000 nM
